These results are taken from PMC11097374 (ACS Omega, 2024).

For series [1], the system named is MCF-7 cells. Nature of the series: MCF-7 cell cycle analysis by flow cytometry. The class given is cell-based, human. The note with it: MCF-7, 24 h treatment with IC50. On the technique in general: A flow cytometer gives signals particle by particle.
Series [2] deals with MCF-7 cells. In words: Annexin V-FITC/PI double staining apoptosis assay. The class given is cell-based, human. The settings on record: MCF-7, 24 h treatment with IC50.
Series [3] has as its system MCF-7 cells. In words: MTT assay against human breast cancer cell line MCF-7. In kind it is cell-based. In a few lines:
(§1)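 Cytotoxicity by MTT, run side by side on MCF-7 and MDA-MB231 breast cancer cells and Wi-38 normal human fibroblasts, with doxorubicin as reference. IC50 was determined for each line, and IC100 also on Wi-38. Selectivity indices express selectivity toward each breast cancer line over the normal Wi-38 cells.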

Series [4] relates to calf thymus DNA (ctDNA). In words: DNA damage by terbium. The class given is biochemical. The settings on record: 24 h incubation, Tb fluorescence 545 nm.
The test system of series [5] is Wi-38 normal human lung fibroblast cells. In words: MTT assay against normal human cell line. The class given is cell-based. Put shortly: as §1
On the technique in general: Tetrazolium dyes change colour on reduction, which living cells bring about.

In series [6] the test system is MDA-MB 231 cells. Nature of the series: MTT assay against human breast cancer cell line MDA-MB 231. The class given is cell-based. Put shortly:
as §1

With `CC(=O)Nc1c(N)nc(SCC(=O)NN)[nH]c1=O` [Compound 5, N-(4-amino-2-((2-hydrazinyl-2-oxoethyl)thio)-6-oxo-1,6-dihydropyrimidin-5-yl)acetamide], the “cell cycle distribution compared to untreated cells” value in series [1] was “increased DNA content during S”. In series [2], this compound showed an early apoptosis of 29.11%. The late apoptosis in series [2] is given as 17.64%. Further, in series [2] (control 0.73%), the “total cell death (apoptosis induction)” value amounted to 46.75%. Besides, in series [2] (control 1.34%), the necrotic cells is 5.39%. The IC50 (commonly the point on the concentration scale where inhibition reaches its midpoint) in series [3] (Homo sapiens, MCF7, 72 h, read-out: MCF-7 IC50) is 50 ± 8 nM; in series [5] (Homo sapiens, WI-38, 72 h, read-out: Wi-38 IC50), 801 ± 31 nM; in series [6] (Homo sapiens, MDA-MB-231, 72 h, read-out: MDA-MB 231 IC50), 826 ± 46 nM. In addition, the “cytotoxicity compared to doxorubicin” value in series [3] (MTT, cell line not given, fits MCF-7 IC50 values) was “surpassed doxorubicin”. Besides, the “MCF-7 SI (selectivity index)” value in series [3] (over Wi-38 normal cells) was determined as 16.02. In addition, in series [4], the “LOD (minimum concentration inducing detectable DNA damage)” value amounted to 10.64 nM. This compound also had an LOQ in series [4] of 35.48 nM. Further, the “Wi-38 IC100” value in series [5] (MTT, 72 h, SI calls it EC100, dose at 100% cell viability, mean ± SEM) is 0.240 ± 0.003 µM. For the same compound, in series [6] (over Wi-38 normal cells), the “MDA-MB 231 SI (selectivity index)” value came out at 0.969.
